This note sets out measurements from ChEMBL document CHEMBL1135679, “Potent delta-opioid receptor agonists containing the Dmt-Tic pharmacophore” (J Med Chem, 2002).

The target in experiment [1] is Mu-type opioid receptor (Cavia porcellus, UniProt P97266). Put plainly: In vitro inhibitory activity against electrically evoked contractions of guinea pig ileum (GPI). The format is functional, tissue-based. The essentials:
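Isolated tissue bioassay. IC50 read from concentration–response curves of agonist inhibition. Mean ± SE of at least five fresh tissue samples, with an internal standard peptide run for each tissue.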

In experiment [2] the target is Delta-type opioid receptor (Mus musculus, UniProt P32300). Put plainly: In vitro inhibitory activity against electrically evoked contractions of in mouse vas deferens (MVD). The format is functional, tissue-based.
Delta-type opioid receptor (Mus musculus, UniProt P32300), sequence (P32300 whole entry): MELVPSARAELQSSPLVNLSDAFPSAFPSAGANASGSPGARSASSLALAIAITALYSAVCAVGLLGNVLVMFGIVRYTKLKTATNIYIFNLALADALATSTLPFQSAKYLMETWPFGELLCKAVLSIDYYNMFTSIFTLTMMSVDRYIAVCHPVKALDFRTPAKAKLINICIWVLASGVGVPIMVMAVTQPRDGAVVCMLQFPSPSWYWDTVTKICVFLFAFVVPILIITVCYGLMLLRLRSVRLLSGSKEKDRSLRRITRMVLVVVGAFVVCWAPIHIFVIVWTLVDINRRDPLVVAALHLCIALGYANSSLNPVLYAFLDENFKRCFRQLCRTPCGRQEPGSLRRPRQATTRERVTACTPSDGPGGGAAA
Experiment [3] concerns the target Delta-type opioid receptor (Rattus norvegicus, UniProt P33533). Put plainly: Inhibition of [3H]DPDPE binding to Opioid receptor delta 1 of rat brain P2 synaptosomes. The format is subcellular. In a few lines: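 Rat brain P2 synaptosomes, pretreated 60 min at room temperature in 0.1 M NaCl, 0.4 mM GDP, 50 mM HEPES pH 7.5 and 50 µg/mL trypsin inhibitor, then washed and frozen at -80 °C. Competition against [3H]DPDPE for 2 h at room temperature. Nonspecific binding defined with 2 µM unlabelled peptide. Filtered on GF/C and counted. Five to eight doses in duplicate, 3–5 independent preparations, mean ± SE. Ki via Cheng–Prusoff.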

The target of experiment [4] is Mu-type opioid receptor (Rattus norvegicus, UniProt P33535). Put plainly: Inhibition of [3H]DAGO binding to Opioid receptor mu 1 of rat brain P2 synaptosomes. The format is subcellular. The essentials: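 Competition binding on rat brain P2 synaptosomes. Synaptosomes were preincubated 60 min at room temperature in 0.1 M NaCl, 0.4 mM GDP, 50 mM HEPES pH 7.5 and 50 µg/mL soybean trypsin inhibitor to strip endogenous opioids, then washed, stored at -80 °C, and labelled with [3H]DAGO. Incubation ran 2 h at room temperature to equilibrium. Nonspecific binding was set with 2 µM unlabelled peptide. Bound ligand was collected by GF/C filtration and counted. Five to eight doses in duplicate, 3–5 repetitions on separate preparations, mean ± SE. Ki by Cheng–Prusoff.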
Mu-type opioid receptor (Rattus norvegicus, UniProt P33535), sequence (P33535 whole entry): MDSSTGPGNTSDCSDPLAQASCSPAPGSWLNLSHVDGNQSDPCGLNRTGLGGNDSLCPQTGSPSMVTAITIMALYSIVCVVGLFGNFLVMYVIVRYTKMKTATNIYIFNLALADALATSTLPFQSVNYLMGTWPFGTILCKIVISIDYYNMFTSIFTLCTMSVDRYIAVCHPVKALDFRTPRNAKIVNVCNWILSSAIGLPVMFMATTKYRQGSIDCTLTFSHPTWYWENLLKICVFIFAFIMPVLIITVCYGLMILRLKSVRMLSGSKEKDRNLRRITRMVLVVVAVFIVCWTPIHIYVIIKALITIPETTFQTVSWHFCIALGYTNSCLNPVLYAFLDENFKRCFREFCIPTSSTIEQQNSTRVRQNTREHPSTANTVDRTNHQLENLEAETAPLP

Experiment [5] can be described thus: Relative binding to mu and delta opioid receptors (ratio of Ki).
The target in experiment [6] is Delta-type opioid receptor (Mus musculus) (UniProt P32300). As to conditions: Vas deferens.
Delta-type opioid receptor (Mus musculus), sequence (P32300 whole entry): as the sequence (P32300 whole entry) above
The target is the same in experiment [7]. Put plainly: In vitro inhibitory activity against electrically evoked contractions of the mouse vas deferens (MVD). The format is functional, tissue-based.

SMILES strings stand for the structures. Square brackets hold non-standard residues; d marks the D form. Peptide text beside a SMILES is read from it. Dmt = Cc1cc(O)cc(C)c1C[C@H](N)C(=O)O; Tic = O=C(O)[C@@H]1Cc2ccccc2CN1

Mu-type opioid receptor (Cavia porcellus, UniProt P97266), sequence (P97266 whole entry): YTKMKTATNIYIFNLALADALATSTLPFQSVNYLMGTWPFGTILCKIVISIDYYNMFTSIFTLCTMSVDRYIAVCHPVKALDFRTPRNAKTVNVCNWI
Delta-type opioid receptor (Rattus norvegicus, UniProt P33533), sequence (P33533 whole entry): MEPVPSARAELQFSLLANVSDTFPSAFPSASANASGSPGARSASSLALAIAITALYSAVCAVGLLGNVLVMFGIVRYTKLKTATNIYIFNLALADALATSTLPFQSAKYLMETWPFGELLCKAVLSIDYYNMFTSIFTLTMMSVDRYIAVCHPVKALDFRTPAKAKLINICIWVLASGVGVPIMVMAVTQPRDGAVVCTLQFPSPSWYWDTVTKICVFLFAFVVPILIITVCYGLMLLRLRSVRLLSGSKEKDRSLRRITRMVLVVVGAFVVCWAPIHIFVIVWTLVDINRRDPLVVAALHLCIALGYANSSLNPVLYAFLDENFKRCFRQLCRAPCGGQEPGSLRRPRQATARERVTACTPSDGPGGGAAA

On to `Cc1cc(O)cc(C)c1C[C@H](N)C(=O)N1Cc2ccccc2C[C@H]1C(=O)NCc1nc2ccccc2[nH]1`, for which the values for the IC50 in experiment [1] and in experiment [2] were 40.7 nM and 0.035 nM, respectively.
The molecule `Cc1cc(O)cc(C)c1C[C@H](N)C(=O)N1Cc2ccccc2C[C@H]1C(=O)N[C@@H](CC(N)=O)C(=O)O` (H-[Dmt]-[Tic]-Asn-OH) had an IC50 in experiment [1] of more than 10000 nM. Moreover, the Ki in experiment [3] was 1.1 nM; in experiment [4] it was 80.3 nM. Also, the Selectivity in experiment [5] was found to be 73. This molecule returned a Ke in experiment [6] of 5.88 nM.
As for `Cc1cc(O)cc(C)c1C[C@H](N)C(=O)N1Cc2ccccc2C[C@H]1C(=O)N[C@@H](Cc1nc2ccccc2[nH]1)C(=O)O`, the half-inhibitory concentration (IC50) in experiment [1] was determined as 1560 nM; in experiment [2], 0.015 nM. In addition, the Ki in experiment [3] is 0.042 nM; in experiment [4] it was 21.7 nM. In addition, the Selectivity in experiment [5] was determined as 516.
With `Cc1cc(O)cc(C)c1C[C@H](N)C(=O)N1Cc2ccccc2C[C@H]1C(=O)N[C@@H](C)c1nc2ccccc2[nH]1`, the IC50 in experiment [1] was 71.7 nM. The Ki in experiment [3] is 0.063 nM; in experiment [4] it was 0.411 nM. For the same molecule, the Selectivity in experiment [5] is 6.5.
For the molecule `CC(C)[C@H](NC(=O)[C@H](CC(=O)O)NC(=O)[C@H](Cc1ccccc1)NC(=O)[C@H](C)NC(=O)[C@@H](N)Cc1ccc(O)cc1)C(=O)N[C@H](C(=O)NCC(=O)O)C(C)C`, the IC50 in experiment [1] was more than 1200 nM; in experiment [2], 0.3 nM. The Ki in experiment [3] came out at 0.24 nM; in experiment [4], 272 nM. Moreover, the Selectivity in experiment [5] amounted to 1140.
`C[C@@H](NC(=O)[C@@H](N)Cc1ccc(O)cc1)C(=O)N[C@@H](Cc1ccccc1)C(=O)NCC(=O)N[C@@H](Cc1ccc(O)cc1)C(=O)N1CCC[C@H]1C(=O)N[C@@H](CO)C(N)=O` [DERMORPHIN] registered a half-inhibitory concentration (IC50) in experiment [1] of 1.21 nM. The same molecule showed a Ki in experiment [4] of 1.22 nM.
On to `Cc1cc(O)cc(C)c1C[C@H](N)C(=O)N1Cc2ccccc2C[C@H]1C(=O)N[C@@H](C)C(N)=O` (H-[Dmt]-[Tic]-Ala-NH2), for which, in experiment [5], the Selectivity was 195. Also, in experiment [6], the Ke came to 10 nM.
The molecule `Cc1cc(O)cc(C)c1C[C@H](N)C(=O)N1Cc2ccccc2C[C@H]1C(=O)NCCc1nc2ccccc2[nH]1` showed an IC50 in experiment [1] of 108 nM. The Selectivity in experiment [5] worked out at 82. This molecule yielded a Ke in experiment [6] of 4.78 nM.
With `Cc1cc(O)cc(C)c1C[C@H](N)C(=O)N1Cc2ccccc2C[C@H]1C(=O)N[C@H](C)c1nc2ccccc2[nH]1`, the concentration for half-maximal inhibition (IC50) in experiment [1] is 6.36 nM; in experiment [2], 0.026 nM. The Ki in experiment [3] turned out to be 0.047 nM; in experiment [4] it was 0.233 nM. The Selectivity in experiment [5] amounted to 5.
In the case of `Cc1cc(O)cc(C)c1C[C@H](N)C(=O)N1Cc2ccccc2C[C@H]1C(=O)N[C@@H](CC(=O)O)c1nc2ccccc2[nH]1`, in experiment [5], the Selectivity was determined as 122.
`Cc1cc(O)cc(C)c1C[C@H](N)C(=O)N1Cc2ccccc2C[C@H]1C(=O)N[C@@H](CC(=O)O)C(N)=O` (H-[Dmt]-[Tic]-Asp-NH2) yielded an IC50 in experiment [1] of more than 10000 nM. The Ki stood at 0.289 nM in experiment [3] and 2560 nM in experiment [4]. In experiment [7], the Ke came to 7.58 nM. Also, in experiment [5], the Selectivity was determined as 8880.
The molecule `Cc1cc(O)cc(C)c1C[C@H](N)C(=O)N1Cc2ccccc2C[C@H]1C(=O)N[C@H](C)C(N)=O` (H-[Dmt]-[Tic]-[dA]-NH2) gave an IC50 in experiment [1] of more than 10000 nM. For the same molecule, the Ki in experiment [3] turned out to be 0.301 nM; in experiment [4], 47.5 nM. The Selectivity in experiment [5] turned out to be 158. Also, the Ke in experiment [6] worked out at 25.1 nM.

Usually IC50 stands for the point on the concentration scale where inhibition reaches its midpoint. A lower IC50 goes with higher potency. By Ki is commonly meant the dissociation constant of the complex between target and ligand, obtained from inhibition or displacement. High values mean lower affinity, low ones higher affinity.
